This is an account of results in ChEMBL document CHEMBL1139579, “Structure-activity relationship of a series of cyclohexylpiperidines bearing an amide side chain as antagonists of the human melanocortin-4 receptor” (Bioorg Med Chem Lett, 2005).

The target of assay [1] is T1, Melanocortin receptor 4 (Homo sapiens, UniProt P32245). The assay is described as follows: Stimulation of cAMP levels in the HEK293 cell line at 10 uM. The format is functional, cell-based. In outline:
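Agonism was measured as cAMP levels in HEK293 cells stably expressing human MC4R. The test ligand was applied at 10 μM, and the response was expressed relative to the response to α-MSH.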

Assay [2] deals with T1, Melanocortin receptor 4. As to the kind of experiment: Inhibition of [125I]NDP-MSH (radioligand) binding to the hMC4R stably expressed in HEK293 cells. In kind it is cell-based. In outline: (§1)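 Competition binding was run on HEK293 cells stably transfected with human MC1R, MC3R, MC4R or MC5R, each receptor in its own line. The radioligand was [125I]-NDP-MSH. For the MC4R values, data are the average of two to three independent measurements.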

Assay [3] has as its target T1, Melanocortin receptor 4. The assay is described as follows: Inhibition of [125I]-AgRP(83132) (radioligand) binding to the hMC4R stably expressed in HEK293 cells. In kind it is cell-based. In outline: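 Competition binding was run on HEK293 cells stably transfected with human MC4R. The radioligand was [125I]-AgRP(83–132).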
The next assay addresses Melanocortin receptor 3 (Homo sapiens, UniProt P41968). The assay is described as follows: Inhibition of [125I]-NDP-MSH (radioligand) binding to the human MC3R stably expressed in HEK293 cells. The format is cell-based. In outline: as §1
The target in another assay is Melanocortin receptor 5 (Homo sapiens, UniProt P33032). The assay is described as follows: Inhibition of [125I]NDP-MSH (radioligand) binding to the human MC5R stably expressed in HEK293 cells. In kind it is cell-based. In outline: as §1
Chain of Melanocortin receptor 5 (P33032 whole entry): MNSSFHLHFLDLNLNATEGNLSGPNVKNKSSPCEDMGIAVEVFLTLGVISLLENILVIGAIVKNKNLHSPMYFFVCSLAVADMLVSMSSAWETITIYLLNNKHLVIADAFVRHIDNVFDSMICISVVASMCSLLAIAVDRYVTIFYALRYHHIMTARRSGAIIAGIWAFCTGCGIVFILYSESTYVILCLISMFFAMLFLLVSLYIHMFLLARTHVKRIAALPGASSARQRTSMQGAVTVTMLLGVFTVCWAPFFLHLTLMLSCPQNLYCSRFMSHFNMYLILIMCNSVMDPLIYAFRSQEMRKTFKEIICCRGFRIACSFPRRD
In a further assay the test system is HEK293. As to the kind of experiment: Dose-dependent inhibition of cAMP production stimulated by 10 nM a-MSH in HEK293 cells. In kind it is functional, cell-based, Homo sapiens. In outline:
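Functional antagonism was measured as inhibition of cAMP production in HEK293 cells stably expressing human MC4R. Cells were stimulated with 10 nM α-MSH, and the test ligand was applied over a range of concentrations.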
For orientation: Changes in cAMP serve as a functional read-out for many G protein-coupled receptors.

The target in assay [4] is Melanocyte-stimulating hormone receptor (Homo sapiens, UniProt Q01726). As to the kind of experiment: Inhibition of [125I]NDP-MSH (radioligand) binding to human MC1R at 10 um concentration stably expressed in HEK293 cells. In kind it is cell-based. In outline:
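Competition binding was run on HEK293 cells stably expressing human MC1R, with [125I]-NDP-MSH as the radioligand. The value is percent inhibition of binding with the test ligand at 10 µM.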

The structures appear in SMILES notation.

Chain of Melanocortin receptor 3 (P41968 whole entry): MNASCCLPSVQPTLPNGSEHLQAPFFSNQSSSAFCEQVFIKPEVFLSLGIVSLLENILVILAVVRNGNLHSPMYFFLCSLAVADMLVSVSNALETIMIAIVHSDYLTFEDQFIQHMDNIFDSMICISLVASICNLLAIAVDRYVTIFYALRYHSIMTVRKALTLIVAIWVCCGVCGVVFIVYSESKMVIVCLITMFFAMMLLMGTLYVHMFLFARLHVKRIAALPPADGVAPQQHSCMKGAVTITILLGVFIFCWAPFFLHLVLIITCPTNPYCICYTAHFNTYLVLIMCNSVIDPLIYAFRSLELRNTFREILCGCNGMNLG
T1 sequence (P32245 whole entry): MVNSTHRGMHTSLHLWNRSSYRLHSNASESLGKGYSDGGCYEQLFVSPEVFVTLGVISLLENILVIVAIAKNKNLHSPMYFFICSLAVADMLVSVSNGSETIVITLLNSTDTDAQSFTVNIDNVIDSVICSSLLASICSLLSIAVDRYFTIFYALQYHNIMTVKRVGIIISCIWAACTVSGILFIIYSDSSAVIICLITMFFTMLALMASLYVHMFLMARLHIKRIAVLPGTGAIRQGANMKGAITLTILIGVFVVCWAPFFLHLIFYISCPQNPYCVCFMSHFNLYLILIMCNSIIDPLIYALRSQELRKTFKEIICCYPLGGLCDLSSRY
Chain of Melanocyte-stimulating hormone receptor (Q01726 whole entry): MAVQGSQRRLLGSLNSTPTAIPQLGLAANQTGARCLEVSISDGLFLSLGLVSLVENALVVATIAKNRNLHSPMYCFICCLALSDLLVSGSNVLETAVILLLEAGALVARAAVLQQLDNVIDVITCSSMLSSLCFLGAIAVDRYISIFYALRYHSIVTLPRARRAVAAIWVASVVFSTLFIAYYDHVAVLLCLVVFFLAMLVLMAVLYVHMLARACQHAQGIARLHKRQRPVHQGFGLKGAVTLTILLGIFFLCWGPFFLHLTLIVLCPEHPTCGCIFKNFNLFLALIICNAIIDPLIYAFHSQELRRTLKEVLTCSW

In the case of `NCCC(=O)N[C@H](Cc1ccc(Cl)cc1Cl)C(=O)N1CCN(C2(CNC(=O)c3cccs3)CCCCC2)CC1`, on Melanocortin receptor 4 [1], the Stimulation stood at 5.1%. This molecule came in with a Ki on Melanocortin receptor 4 [2] of 230 nM.
For the molecule `COc1ccc(CC(=O)NCC2(N3CCN(C(=O)[C@@H](Cc4ccc(Cl)cc4Cl)NC(=O)CCN)CC3)CCCCC2)cc1`, on Melanocortin receptor 4 [1], the Stimulation amounted to 0.6%. Further, the Ki at Melanocortin receptor 4 [3] is 2.8 nM; on Melanocortin receptor 4 [2], 4.2 nM; at Melanocortin receptor 3 it was 1100 nM; at Melanocortin receptor 5, 540 nM; in assay [4], 5700 nM. The IC50 in the assay on HEK293 amounted to 150 nM.
`COc1cccc(CC(=O)NCC2(N3CCN(C(=O)[C@@H](Cc4ccc(Cl)cc4Cl)NC(=O)CCN)CC3)CCCCC2)c1` registered a Stimulation on Melanocortin receptor 4 [1] of 1.8%. In addition, the Ki was determined as 7.6 nM on Melanocortin receptor 4 [2], 650 nM on Melanocortin receptor 3, 470 nM at Melanocortin receptor 5 and 2800 nM in assay [4].
On Melanocortin receptor 4 [1], `NCCC(=O)N[C@H](Cc1ccc(Cl)cc1Cl)C(=O)N1CCN(C2(CNCc3ccccc3F)CCCCC2)CC1` came in with a Stimulation of 4.7%. Moreover, the Ki on Melanocortin receptor 4 [3] stood at 13 nM; at Melanocortin receptor 4 [2] it was 12 nM; at Melanocortin receptor 3 it was 2300 nM; at Melanocortin receptor 5 it was 1400 nM. In addition, the half-inhibitory concentration (IC50) in the assay with HEK293 is 760 nM. For the same molecule, in assay [4] (hek293), the Inhibition is 45%.
For `NCCC(=O)N[C@H](Cc1ccc(Cl)cc1Cl)C(=O)N1CCN(C2(CNC(=O)c3ccncc3)CCCCC2)CC1`, on Melanocortin receptor 4 [1], the Stimulation is 4.4%. The molecule also returned a Ki on Melanocortin receptor 4 [2] of 150 nM.
Taken in the same sequence, the figures for `N#Cc1ccc(CNCC2(N3CCN(C(=O)[C@@H](Cc4ccc(Cl)cc4Cl)NC(=O)CCN)CC3)CCCCC2)cc1` were 5% and 92 nM.
Taken in the same sequence, the figures for `NCCC(=O)N[C@H](Cc1ccc(Cl)cc1Cl)C(=O)N1CCN(C2(CNC(=O)c3ccc(F)cc3)CCCCC2)CC1` were 7.9% and 190 nM.
Taken in the same sequence, the figures for `COc1ccccc1C(=O)NCC1(N2CCN(C(=O)[C@@H](Cc3ccc(Cl)cc3Cl)NC(=O)CCN)CC2)CCCCC1` were 6.5% and 350 nM.
The molecule `COc1ccc(C(=O)NCC2(N3CCN(C(=O)[C@@H](Cc4ccc(Cl)cc4Cl)NC(=O)CCN)CC3)CCCCC2)cc1` had a Stimulation on Melanocortin receptor 4 [1] of 7.7%. In addition, the affinity at Melanocortin receptor 4 [2], expressed as Ki, was 250 nM.
Taken in the same sequence, the figures for `NCCC(=O)N[C@H](Cc1ccc(Cl)cc1Cl)C(=O)N1CCN(C2(CN)CCCCC2)CC1` were 0.5% and 290 nM.
`NCCC(=O)N[C@H](Cc1ccc(Cl)cc1Cl)C(=O)N1CCN(C2(CNC(=O)c3ccc(Cl)cc3)CCCCC2)CC1` gave a Stimulation on Melanocortin receptor 4 [1] of 10%. Moreover, the Ki on Melanocortin receptor 4 [2] is 210 nM.
Taken in the same sequence, the figures for `NCCC(=O)N[C@H](Cc1ccc(Cl)cc1Cl)C(=O)N1CCN(C2(CNCc3nccs3)CCCCC2)CC1` were 4.9% and 49 nM.
Regarding `CN(C)c1ccc(CNCC2(N3CCN(C(=O)[C@@H](Cc4ccc(Cl)cc4Cl)NC(=O)CCN)CC3)CCCCC2)cc1`, the Stimulation on Melanocortin receptor 4 [1] came to 4.2%. Besides, the inhibition constant Ki at Melanocortin receptor 4 [2] turned out to be 110 nM.
With `NCCC(=O)N[C@H](Cc1ccc(Cl)cc1Cl)C(=O)N1CCN(C2(CNC(=O)Cc3cccs3)CCCCC2)CC1`, the Stimulation at Melanocortin receptor 4 [1] was found to be 3.4%. Further, the inhibitory constant (Ki) amounted to 8.4 nM on Melanocortin receptor 4 [2], 1100 nM at Melanocortin receptor 3, 480 nM on Melanocortin receptor 5 and 4600 nM in assay [4].
`NCCC(=O)N[C@H](Cc1ccc(Cl)cc1Cl)C(=O)N1CCN(C2(CNCc3ccc(F)cc3)CCCCC2)CC1`: the Stimulation on Melanocortin receptor 4 [1] was 6.4%. The molecule also showed an inhibition constant Ki at Melanocortin receptor 4 [2] of 61 nM.
Take `NCCC(=O)N[C@H](Cc1ccc(Cl)cc1Cl)C(=O)N1CCN(C2(CNC(=O)c3ccco3)CCCCC2)CC1`: the Stimulation at Melanocortin receptor 4 [1] was 4.5%. At Melanocortin receptor 4 [2], this molecule yielded an inhibition constant Ki of 260 nM.
`NCCC(=O)N[C@H](Cc1ccc(Cl)cc1Cl)C(=O)N1CCN(C2(CNCCCc3ccccc3)CCCCC2)CC1`: the Stimulation on Melanocortin receptor 4 [1] was 2.8%. At Melanocortin receptor 4 [2], this molecule came in with a Ki of 60 nM.
Turning to `Cc1ccc(C(=O)NCC2(N3CCN(C(=O)[C@@H](Cc4ccc(Cl)cc4Cl)NC(=O)CCN)CC3)CCCCC2)cc1`, the Stimulation at Melanocortin receptor 4 [1] stood at 7.8%. On Melanocortin receptor 4 [2], this molecule returned a Ki of 270 nM.
`NCCC(=O)N[C@H](Cc1ccc(Cl)cc1Cl)C(=O)N1CCN(C2(CNC(=O)Nc3ccc(Cl)cc3)CCCCC2)CC1`: on Melanocortin receptor 4 [1], the Stimulation is 5.9%. At Melanocortin receptor 4 [2], the Ki was 420 nM.
For `NCCC(=O)N[C@H](Cc1ccc(Cl)cc1Cl)C(=O)N1CCN(C2(CNC(=O)c3ccccc3)CCCCC2)CC1` the same measures were 5.1% and 220 nM.
Taken in the same sequence, the figures for `NCCC(=O)N[C@H](Cc1ccc(Cl)cc1Cl)C(=O)N1CCN(C2(CNC(=O)Nc3ccc([N+](=O)[O-])cc3)CCCCC2)CC1` were 11% and 540 nM.
Taken in the same sequence, the figures for `NCCC(=O)N[C@H](Cc1ccc(Cl)cc1Cl)C(=O)N1CCN(C2(CNCc3ccc(C(F)(F)F)cc3)CCCCC2)CC1` were 4.1% and 45 nM.
As for `CC(C)CNCC1(N2CCN(C(=O)[C@@H](Cc3ccc(Cl)cc3Cl)NC(=O)CCN)CC2)CCCCC1`, on Melanocortin receptor 4 [1], the Stimulation came out at 0.7%. On Melanocortin receptor 4 [2], the inhibition constant Ki was found to be 180 nM.
For `CC(C)(C)CCNCC1(N2CCN(C(=O)[C@@H](Cc3ccc(Cl)cc3Cl)NC(=O)CCN)CC2)CCCCC1`, the Stimulation on Melanocortin receptor 4 [1] was 3.6%. At Melanocortin receptor 4 [2], the Ki amounted to 340 nM.
Taken in the same sequence, the figures for `CC(C)(C)c1ccc(C(=O)NCC2(N3CCN(C(=O)[C@@H](Cc4ccc(Cl)cc4Cl)NC(=O)CCN)CC3)CCCCC2)cc1` were 8.2% and 520 nM.
On Melanocortin receptor 4 [1], `NCCC(=O)N[C@H](Cc1ccc(Cl)cc1Cl)C(=O)N1CCN(C2(CNC(=O)c3ccc(Br)cc3)CCCCC2)CC1` displayed a Stimulation of 12%. Moreover, the inhibitory constant (Ki) on Melanocortin receptor 4 [2] is 240 nM.
For `NCCC(=O)N[C@H](Cc1ccc(Cl)cc1Cl)C(=O)N1CCN(C2(CNC(=O)Cc3ccc(Cl)cc3)CCCCC2)CC1` the same measures were 1.4% and 23 nM.
For `NCCC(=O)N[C@H](Cc1ccc(Cl)cc1Cl)C(=O)N1CCN(C2(CNCc3ccc(OC(F)(F)F)cc3)CCCCC2)CC1` the same measures were 2.4% and 22 nM.
`NCCC(=O)N[C@H](Cc1ccc(Cl)cc1Cl)C(=O)N1CCN(C2(CNC(=O)c3ccc([N+](=O)[O-])cc3)CCCCC2)CC1` returned a Stimulation on Melanocortin receptor 4 [1] of 6.7%. In addition, on Melanocortin receptor 4 [2], the inhibition constant Ki worked out at 120 nM.
For `NCCC(=O)N[C@H](Cc1ccc(Cl)cc1Cl)C(=O)N1CCN(C2(CNC(=O)c3ccc(OC(F)(F)F)cc3)CCCCC2)CC1` the same measures were 8.9% and 400 nM.
For `COC(=O)c1ccc(NC(=O)NCC2(N3CCN(C(=O)[C@@H](Cc4ccc(Cl)cc4Cl)NC(=O)CCN)CC3)CCCCC2)cc1` the same measures were 12% and 260 nM.
For the molecule `NCCC(=O)N[C@H](Cc1ccc(Cl)cc1Cl)C(=O)N1CCN(C2(CNCc3ccccn3)CCCCC2)CC1`, on Melanocortin receptor 4 [1], the Stimulation worked out at 3%. This molecule also yielded a Ki at Melanocortin receptor 4 [2] of 36 nM.
For `NCCC(=O)N[C@H](Cc1ccc(Cl)cc1Cl)C(=O)N1CCN(C2(CNC(=O)C(F)(F)F)CCCCC2)CC1` the same measures were 0.9% and 490 nM.
For `NCCC(=O)N[C@H](Cc1ccc(Cl)cc1Cl)C(=O)N1CCN(C2(CNC(=O)c3cccnc3)CCCCC2)CC1`, the Stimulation at Melanocortin receptor 4 [1] was determined as 4.3%. Besides, on Melanocortin receptor 4 [2], the affinity corresponds to a Ki of 220 nM.
For `NCCC(=O)N[C@H](Cc1ccc(Cl)cc1Cl)C(=O)N1CCN(C2(CNC(=O)Nc3ccc(F)cc3)CCCCC2)CC1` the same measures were 5.5% and 210 nM.
In the case of `NCCC(=O)N[C@H](Cc1ccc(Cl)cc1Cl)C(=O)N1CCN(C2(CNC(=O)c3ccc(C(F)(F)F)cc3)CCCCC2)CC1`, on Melanocortin receptor 4 [1], the Stimulation was 8.7%. Also, affinity on Melanocortin receptor 4 [2] was put at a Ki of 340 nM.
On Melanocortin receptor 4 [1], `COc1ccc(CC(=O)NCC2(N3CCN(C(=O)[C@@H](Cc4ccc(Cl)cc4Cl)NC(=O)CCN)CC3)CCCCC2)cc1OC` registered a Stimulation of 2.7%. Further, affinity at Melanocortin receptor 4 [2] was put at a Ki of 18 nM.
`NCCC(=O)N[C@H](Cc1ccc(Cl)cc1Cl)C(=O)N1CCN(C2(CNC(=O)Cc3ccc(F)cc3)CCCCC2)CC1` gave a Stimulation on Melanocortin receptor 4 [1] of 2.3%. At Melanocortin receptor 4 [2], this molecule gave an inhibitory constant (Ki) of 21 nM.
`COc1ccc(NC(=O)NCC2(N3CCN(C(=O)[C@@H](Cc4ccc(Cl)cc4Cl)NC(=O)CCN)CC3)CCCCC2)cc1`: at Melanocortin receptor 4 [1], the Stimulation turned out to be 1%. Also, the Ki on Melanocortin receptor 4 [2] was 36 nM.
Taken in the same sequence, the figures for `NCCC(=O)N[C@H](Cc1ccc(Cl)cc1Cl)C(=O)N1CCN(C2(CNCc3ccccc3)CCCCC2)CC1` were 5.1% and 18 nM.
Taken in the same sequence, the figures for `NCCC(=O)N[C@H](Cc1ccc(Cl)cc1Cl)C(=O)N1CCN(C2(CNCC3CCCCC3)CCCCC2)CC1` were 5.1% and 220 nM.
Taken in the same sequence, the figures for `CN(C)c1ccc(NC(=O)NCC2(N3CCN(C(=O)[C@@H](Cc4ccc(Cl)cc4Cl)NC(=O)CCN)CC3)CCCCC2)cc1` were 2.7% and 62 nM.

A word on the Ki: it is the dissociation constant of the complex between target and ligand, obtained from inhibition or displacement. Read a high Ki as lower affinity. One may read the IC50 as the midpoint of a concentration-inhibition curve. By Inhibition is commonly meant the share of the control response that was lost under treatment. Low values mean a response near the control, high ones a response far below the control.
